ChEMBL document CHEMBL4673384, “Studying Histone Deacetylase Inhibition and Apoptosis Induction of Psammaplin A Monomers with Modified Thiol Group” (ACS Med Chem Lett, 2021)
pIC50: −log10 of the molar value. The source made the active and inactive calls. No cut-off for these calls is given here.

Tests used:
Histone deacetylase 2 [1] = biological target: T1, Histone deacetylase 2 (Homo sapiens, UniProt Q92769); test: Inhibition of HDAC2 in human HL-60 cells assessed as increase in Ac-H3 level at 20 uM incubated for 24 hrs by Western blot analysis; format: cell-based
T1 sequence (Q92769 whole entry): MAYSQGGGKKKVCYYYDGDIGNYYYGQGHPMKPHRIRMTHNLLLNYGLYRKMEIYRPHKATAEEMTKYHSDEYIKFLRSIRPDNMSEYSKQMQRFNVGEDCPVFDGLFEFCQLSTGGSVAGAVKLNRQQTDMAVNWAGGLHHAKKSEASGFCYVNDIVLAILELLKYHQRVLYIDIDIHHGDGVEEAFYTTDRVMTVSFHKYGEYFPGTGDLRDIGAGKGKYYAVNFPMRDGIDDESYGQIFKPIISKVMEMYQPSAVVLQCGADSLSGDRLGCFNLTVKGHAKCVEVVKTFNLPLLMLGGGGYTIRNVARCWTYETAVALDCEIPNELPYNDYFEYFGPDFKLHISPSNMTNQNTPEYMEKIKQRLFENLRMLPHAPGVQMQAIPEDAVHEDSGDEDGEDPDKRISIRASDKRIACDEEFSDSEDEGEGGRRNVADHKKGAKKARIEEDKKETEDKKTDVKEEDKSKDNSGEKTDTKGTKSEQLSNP
Method in brief: (§1)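 Compound given to HL-60 cells for 24 h at the stated concentrations, then lysed. Acetyl-histone H3 and acetyl-α-tubulin levels were read by Western blot, with total H3, α-tubulin or β-actin as references.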

HL-60 [2] = test: Growth inhibition of human HL-60 cells after 72 hrs by trypan blue dye based assay; format: functional; conditions: for GI50: Homo sapiens, HL-60
Method in brief: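 HL-60 leukemia cells were exposed to compound for 72 h. Growth inhibition is reported as IG50 (half the growth inhibition concentration), as means plus SD of three independent experiments.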

HL-60 [3] = test: Induction of apoptosis in human HL-60 cells assessed as late apoptotic cells at 20 uM incubated for 24 hrs by propidium iodide and annexin-V FITC staining based FACS analysis (reference value: 3.7 %); format: functional
[4] = biological target: Histone deacetylase 3/Nuclear receptor corepressor 2 (HDAC3/NCoR2) (Homo sapiens, UniProt O15379); test: Inhibition of C-terminal His-tagged recombinant human HDAC3 (1 to 428 residues)/N-terminal GST-tagged recombinant human NCoR2 (395 to 489 residues) co-expressed in baculovirus infected Sf9 cells using Boc-Lys(Ac)-AMC as substrate preincubated for 15 mins followed by substrate addition and measured after 60 mins by fluorescence based assay
Sequence of Histone deacetylase 3/Nuclear receptor corepressor 2 (HDAC3/NCoR2) (O15379 whole entry, the tested form may be a part): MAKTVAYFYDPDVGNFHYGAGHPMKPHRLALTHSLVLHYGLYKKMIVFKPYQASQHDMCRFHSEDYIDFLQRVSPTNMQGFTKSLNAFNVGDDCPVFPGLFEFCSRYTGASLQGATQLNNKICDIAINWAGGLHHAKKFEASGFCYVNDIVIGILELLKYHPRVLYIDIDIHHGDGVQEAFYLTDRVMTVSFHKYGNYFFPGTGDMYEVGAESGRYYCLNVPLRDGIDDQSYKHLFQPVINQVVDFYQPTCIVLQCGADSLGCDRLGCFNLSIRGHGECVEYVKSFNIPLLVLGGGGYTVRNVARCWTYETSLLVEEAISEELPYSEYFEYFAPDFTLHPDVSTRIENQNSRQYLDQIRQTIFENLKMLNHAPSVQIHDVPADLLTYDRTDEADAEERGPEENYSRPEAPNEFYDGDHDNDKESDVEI
Sequence of Histone deacetylase 3/Nuclear receptor corepressor 2 (HDAC3/NCoR2) (Q9Y618 whole entry, further chain, the tested form may be a part): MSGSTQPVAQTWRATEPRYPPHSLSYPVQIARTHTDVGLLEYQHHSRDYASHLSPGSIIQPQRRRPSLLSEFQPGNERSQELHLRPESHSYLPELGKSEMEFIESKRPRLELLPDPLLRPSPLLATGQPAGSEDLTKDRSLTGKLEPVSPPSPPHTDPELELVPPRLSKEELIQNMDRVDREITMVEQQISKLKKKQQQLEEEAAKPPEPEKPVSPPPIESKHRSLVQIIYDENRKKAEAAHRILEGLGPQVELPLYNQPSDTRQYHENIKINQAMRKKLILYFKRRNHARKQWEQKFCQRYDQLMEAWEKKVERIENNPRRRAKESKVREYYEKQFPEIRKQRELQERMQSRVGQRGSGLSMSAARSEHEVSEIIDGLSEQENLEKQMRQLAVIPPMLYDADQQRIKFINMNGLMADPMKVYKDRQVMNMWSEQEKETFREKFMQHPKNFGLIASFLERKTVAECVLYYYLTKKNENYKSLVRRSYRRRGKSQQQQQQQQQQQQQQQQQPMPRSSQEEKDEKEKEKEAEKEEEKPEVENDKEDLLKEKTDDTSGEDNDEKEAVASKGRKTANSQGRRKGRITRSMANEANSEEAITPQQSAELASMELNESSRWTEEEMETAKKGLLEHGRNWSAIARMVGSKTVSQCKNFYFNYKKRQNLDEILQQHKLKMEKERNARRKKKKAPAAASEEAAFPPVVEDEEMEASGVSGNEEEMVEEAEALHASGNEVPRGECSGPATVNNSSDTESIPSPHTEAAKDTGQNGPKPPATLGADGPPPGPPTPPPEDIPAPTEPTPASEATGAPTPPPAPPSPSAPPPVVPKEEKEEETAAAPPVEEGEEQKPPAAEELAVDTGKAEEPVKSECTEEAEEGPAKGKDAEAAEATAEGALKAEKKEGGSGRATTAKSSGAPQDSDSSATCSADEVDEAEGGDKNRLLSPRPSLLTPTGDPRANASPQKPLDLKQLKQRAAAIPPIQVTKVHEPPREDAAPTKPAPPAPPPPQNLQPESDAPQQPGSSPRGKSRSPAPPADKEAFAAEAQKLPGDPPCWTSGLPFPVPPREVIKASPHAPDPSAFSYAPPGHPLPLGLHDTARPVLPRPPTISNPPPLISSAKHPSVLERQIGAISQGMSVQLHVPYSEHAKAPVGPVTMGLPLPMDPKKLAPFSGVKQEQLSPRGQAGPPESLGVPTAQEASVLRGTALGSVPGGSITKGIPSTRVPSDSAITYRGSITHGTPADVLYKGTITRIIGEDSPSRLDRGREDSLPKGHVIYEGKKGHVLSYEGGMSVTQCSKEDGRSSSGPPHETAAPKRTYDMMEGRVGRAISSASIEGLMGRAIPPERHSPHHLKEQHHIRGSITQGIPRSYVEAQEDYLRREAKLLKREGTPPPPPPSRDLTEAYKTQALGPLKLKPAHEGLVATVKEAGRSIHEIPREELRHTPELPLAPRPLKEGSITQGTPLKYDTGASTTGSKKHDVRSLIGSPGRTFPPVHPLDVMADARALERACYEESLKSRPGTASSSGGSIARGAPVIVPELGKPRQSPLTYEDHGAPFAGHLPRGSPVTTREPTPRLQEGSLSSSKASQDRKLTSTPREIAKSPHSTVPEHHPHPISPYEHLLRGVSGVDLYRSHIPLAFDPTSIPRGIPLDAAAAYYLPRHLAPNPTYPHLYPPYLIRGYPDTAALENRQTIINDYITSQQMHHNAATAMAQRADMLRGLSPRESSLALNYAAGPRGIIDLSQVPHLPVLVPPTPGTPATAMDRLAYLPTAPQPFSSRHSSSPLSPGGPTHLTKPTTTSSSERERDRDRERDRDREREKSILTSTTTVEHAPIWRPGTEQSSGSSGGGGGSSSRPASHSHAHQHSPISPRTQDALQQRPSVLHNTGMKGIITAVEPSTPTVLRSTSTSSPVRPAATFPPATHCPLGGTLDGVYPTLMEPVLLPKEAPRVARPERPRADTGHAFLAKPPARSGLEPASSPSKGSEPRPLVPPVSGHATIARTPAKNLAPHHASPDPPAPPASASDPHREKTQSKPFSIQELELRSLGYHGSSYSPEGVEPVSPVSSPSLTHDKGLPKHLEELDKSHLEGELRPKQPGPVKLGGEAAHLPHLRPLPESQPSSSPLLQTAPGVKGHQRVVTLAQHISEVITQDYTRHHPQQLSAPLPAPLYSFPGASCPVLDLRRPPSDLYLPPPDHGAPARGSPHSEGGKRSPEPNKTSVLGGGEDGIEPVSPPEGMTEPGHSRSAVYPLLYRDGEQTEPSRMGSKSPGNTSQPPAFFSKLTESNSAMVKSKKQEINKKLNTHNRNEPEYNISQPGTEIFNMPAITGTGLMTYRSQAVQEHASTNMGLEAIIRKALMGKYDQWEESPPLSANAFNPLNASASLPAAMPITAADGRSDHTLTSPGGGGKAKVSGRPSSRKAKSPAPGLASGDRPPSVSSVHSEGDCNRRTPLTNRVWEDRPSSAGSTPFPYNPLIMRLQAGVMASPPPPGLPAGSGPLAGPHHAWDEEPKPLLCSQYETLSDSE

[5] = biological target: Histone deacetylase 3 (Homo sapiens) (UniProt O15379); test: Inhibition of HDAC3 in human HL-60 cells assessed as increase in Ac-H3 level at 20 uM incubated for 24 hrs by Western blot analysis; format: cell-based; method in brief: as §1
Sequence of Histone deacetylase 3 (Homo sapiens) (O15379 whole entry): as the sequence (O15379 whole entry, the tested form may be a part) above

HL-60 [6] = test: Induction of apoptosis in human HL-60 cells assessed as early apoptotic cells at 20 uM incubated for 24 hrs by propidium iodide and annexin-V FITC staining based FACS analysis (reference value: […]); format: functional
HL-60 [7] = test: Induction of apoptosis in human HL-60 cells assessed as necrotic cells at 20 uM incubated for 24 hrs by propidium iodide and annexin-V FITC staining based FACS analysis (reference value: 0.5 %); format: functional
Histone deacetylase 1 [8] = biological target: T2, Histone deacetylase 1 (Homo sapiens, UniProt Q13547); test: Inhibition of recombinant full length C-terminal FLAG/His-tagged human HDAC1 expressed in baculovirus infected Sf9 cells using Boc-Lys(Ac)-AMC as substrate preincubated for 15 mins followed by substrate addition and measured after 60 mins by fluorescence based assay
T2 sequence (Q13547 whole entry): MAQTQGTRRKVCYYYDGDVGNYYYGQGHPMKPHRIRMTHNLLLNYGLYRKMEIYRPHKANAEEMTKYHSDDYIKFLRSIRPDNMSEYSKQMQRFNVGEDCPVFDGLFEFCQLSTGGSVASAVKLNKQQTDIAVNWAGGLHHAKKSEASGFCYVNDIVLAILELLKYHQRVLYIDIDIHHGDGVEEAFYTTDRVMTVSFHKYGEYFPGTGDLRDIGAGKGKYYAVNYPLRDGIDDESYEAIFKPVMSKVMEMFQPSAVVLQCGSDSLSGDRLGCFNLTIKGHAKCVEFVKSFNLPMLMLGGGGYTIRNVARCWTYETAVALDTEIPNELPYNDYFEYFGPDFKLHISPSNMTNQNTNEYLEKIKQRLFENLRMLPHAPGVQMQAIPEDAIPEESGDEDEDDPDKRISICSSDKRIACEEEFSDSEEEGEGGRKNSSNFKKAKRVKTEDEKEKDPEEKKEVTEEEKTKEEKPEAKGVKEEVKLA

[9] = biological target: T3, Protein deacetylase HDAC6 (Homo sapiens, UniProt Q9UBN7); test: Inhibition of recombinant full length C-terminal FLAG-tagged human HDAC6 expressed in baculovirus infected Sf9 cells using Boc-Lys(Ac)-AMC as substrate preincubated for 15 mins followed by substrate addition and measured after 60 mins by fluorescence based assay
T3 sequence (Q9UBN7 whole entry): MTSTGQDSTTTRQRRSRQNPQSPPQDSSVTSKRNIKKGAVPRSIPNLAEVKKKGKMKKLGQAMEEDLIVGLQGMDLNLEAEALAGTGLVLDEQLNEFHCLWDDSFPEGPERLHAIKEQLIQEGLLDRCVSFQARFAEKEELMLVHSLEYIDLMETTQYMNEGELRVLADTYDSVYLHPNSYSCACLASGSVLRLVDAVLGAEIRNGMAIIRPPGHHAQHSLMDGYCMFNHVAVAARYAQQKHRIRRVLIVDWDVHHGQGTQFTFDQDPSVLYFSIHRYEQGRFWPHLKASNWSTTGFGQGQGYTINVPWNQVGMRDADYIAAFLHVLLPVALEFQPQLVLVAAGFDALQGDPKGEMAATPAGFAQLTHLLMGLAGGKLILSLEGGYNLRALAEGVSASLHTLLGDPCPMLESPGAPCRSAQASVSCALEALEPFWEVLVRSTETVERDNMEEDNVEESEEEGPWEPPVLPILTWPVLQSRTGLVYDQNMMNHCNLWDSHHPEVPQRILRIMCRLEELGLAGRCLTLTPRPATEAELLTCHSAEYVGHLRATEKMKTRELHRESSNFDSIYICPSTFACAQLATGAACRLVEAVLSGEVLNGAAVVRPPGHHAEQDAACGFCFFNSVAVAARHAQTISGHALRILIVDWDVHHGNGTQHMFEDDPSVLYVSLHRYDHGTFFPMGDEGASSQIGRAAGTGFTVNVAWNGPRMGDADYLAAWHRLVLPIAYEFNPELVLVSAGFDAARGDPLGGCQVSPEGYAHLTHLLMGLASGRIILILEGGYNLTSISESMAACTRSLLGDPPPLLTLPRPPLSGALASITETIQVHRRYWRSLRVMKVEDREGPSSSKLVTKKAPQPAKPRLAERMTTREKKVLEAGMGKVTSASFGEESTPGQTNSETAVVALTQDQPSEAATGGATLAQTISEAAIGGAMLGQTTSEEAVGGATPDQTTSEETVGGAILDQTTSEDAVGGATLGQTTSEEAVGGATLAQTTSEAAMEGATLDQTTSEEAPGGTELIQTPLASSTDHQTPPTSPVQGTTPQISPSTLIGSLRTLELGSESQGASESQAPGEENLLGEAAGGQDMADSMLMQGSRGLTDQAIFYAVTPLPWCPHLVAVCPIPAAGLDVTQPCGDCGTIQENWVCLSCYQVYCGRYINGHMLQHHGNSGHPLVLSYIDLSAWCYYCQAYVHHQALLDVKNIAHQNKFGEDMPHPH

HL-60 [10] = test: Induction of apoptosis in human HL-60 cells assessed as viable cells at 20 uM incubated for 24 hrs by propidium iodide and annexin-V FITC staining based FACS analysis (reference value: 93.9 %); format: functional; conditions: read-out: Activity
Histone deacetylase 2 [11] = biological target: T1, Histone deacetylase 2; test: Inhibition of recombinant full length C-terminal FLAG-tagged human HDAC2 expressed in baculovirus infected Sf9 cells using Boc-Lys(Ac)-AMC as substrate preincubated for 15 mins followed by substrate addition and measured after 60 mins by fluorescence based assay
Histone deacetylase 1 [12] = biological target: T2, Histone deacetylase 1; test: Inhibition of HDAC1 in human HL-60 cells assessed as increase in Ac-H3 level at 20 uM incubated for 24 hrs by Western blot analysis; format: cell-based; method in brief: as §1
[13] = Toxicity in mouse LL/2 cells inoculated C57BL/6J mouse assessed as effect on body weight by measuring initial body weight at 25 mg/kg, ip administered for 12 days measured for every 2 days (reference value: 18.4 +/- 0.4 g); format: organism-based; conditions: in vivo, 288 h, time 12 day
[14] = Toxicity in mouse LL/2 cells inoculated C57BL/6J mouse assessed as effect on body weight by measuring end body weight at 25 mg/kg, ip administered for 12 days and measured for every 2 days (reference value: 18.1 +/- 0.2 g); format: organism-based; conditions: in vivo, 288 h, time 12 day
[15] = Antitumor activity against mouse LL/2 cells inoculated in C57BL/6J mouse assessed as reduction of tumor weight at 25 mg/kg, ip administered for 12 days measured at day 14 (reference value: 0.98 +/- 0.07 g); format: functional, Lewis lung carcinoma; conditions: time 12 day
HL-60 [16] = test: Induction of apoptosis in human HL-60 cells assessed as necrotic cells at 40 uM incubated for 24 hrs by propidium iodide and annexin-V FITC staining based FACS analysis (reference value: 0.1 %); format: functional
[17] = Antiproliferative activity against mouse LL/2 cells assessed as cell growth inhibition incubated for 96 hrs by MTT assay; format: functional, Lewis lung carcinoma
HL-60 [18] = test: Induction of apoptosis in human HL-60 cells assessed as necrotic cells at 20 uM incubated for 24 hrs by propidium iodide and annexin-V FITC staining based FACS analysis (reference value: 0.1 %); format: functional
HL-60 [19] = test: Induction of apoptosis in human HL-60 cells assessed as viable cells at 40 uM incubated for 24 hrs by propidium iodide and annexin-V FITC staining based FACS analysis (reference value: 96.3 %); format: functional; conditions: read-out: Activity
HL-60 [20] = test: Induction of apoptosis in human HL-60 cells assessed as viable cells at 20 uM incubated for 24 hrs by propidium iodide and annexin-V FITC staining based FACS analysis (reference value: 96.3 %); format: functional; conditions: read-out: Activity
HL-60 [21] = test: Induction of apoptosis in human HL-60 cells assessed as late apoptotic cells at 40 uM incubated for 24 hrs by propidium iodide and annexin-V FITC staining based FACS analysis (reference value: 1.7 %); format: functional
A549 = test: Antiproliferative activity against human A549 cells assessed as cell growth inhibition incubated for 96 hrs by MTT assay; format: functional
HL-60 [22] = test: Induction of apoptosis in human HL-60 cells assessed as late apoptotic cells at 20 uM incubated for 24 hrs by propidium iodide and annexin-V FITC staining based FACS analysis (reference value: 1.7 %); format: functional
MCF7 = test: Antiproliferative activity against human MCF7 cells assessed as cell growth inhibition incubated for 96 hrs by MTT assay; format: functional
HL-60 [23] = test: Induction of apoptosis in human HL-60 cells assessed as early apoptotic cells at 40 uM incubated for 24 hrs by propidium iodide and annexin-V FITC staining based FACS analysis (reference value: 2.0 %); format: functional
HL-60 [24] = test: Induction of apoptosis in human HL-60 cells assessed as early apoptotic cells at 20 uM incubated for 24 hrs by propidium iodide and annexin-V FITC staining based FACS analysis (reference value: 2.0 %); format: functional
HCT-116 = test: Antiproliferative activity against human HCT-116 cells assessed as cell growth inhibition incubated for 96 hrs by MTT assay; format: functional
Histone deacetylase 1 [25] = biological target: T2, Histone deacetylase 1; test: Inhibition of HDAC1 in human HL-60 cells assessed as increase in Ac-H3 level at 2 uM incubated for 24 hrs by Western blot analysis; format: cell-based; method in brief: as §1

| Structure (SMILES) | GI50 (HL-60 [2]) [µM] | pIC50 [4] | pIC50 (Histone deacetylase 1 [8]) | pIC50 [9] | pIC50 (Histone deacetylase 2 [11]) | IG50 (HL-60 [2]) [µM] | also measured |
| --- | --- | --- | --- | --- | --- | --- | --- |
| CCCNC(=O)/C(Cc1ccc(O)c(Br)c1)=N/O | 13.5 | < 5.00 | < 5.00 | < 5.00 | < 5.00 | – | inhibition (Histone deacetylase 2 [1]): inactive; Activity (HL-60 [3]): 2.5%; inhibition [5]: inactive; Activity (HL-60 [6]): 1.8%; Activity (HL-60 [7]): 0.2%; viability at 20 µM (HL-60 [10]): 95.5%; inhibition (Histone deacetylase 1 [12]): inactive |
| O=C(NCCO)/C(Cc1ccc(O)c(Br)c1)=N/O | 20 | < 5.00 | < 5.00 | < 5.00 | < 5.00 | – | inhibition (Histone deacetylase 2 [1]): inactive; Activity (HL-60 [3]): 3.7%; inhibition [5]: inactive; Activity (HL-60 [6]): 1.7%; Activity (HL-60 [7]): 0.1%; viability at 20 µM (HL-60 [10]): 94.4%; inhibition (Histone deacetylase 1 [12]): inactive |
| CCCCNC(=O)/C(Cc1ccc(O)c(Br)c1)=N/O | 36 | < 5.00 | < 5.00 | < 5.00 | < 5.00 | – | – |
| Nc1ccccc1NC(=O)CCCCNC(=O)/C(Cc1ccc(O)c(Br)c1)=N/O | – | 5.84 | < 5.00 | < 5.00 | 5.01 | >40 | – |
| Nc1ccccc1NC(=O)CNC(=O)/C(Cc1ccc(O)c(Br)c1)=N/O | – | < 5.00 | < 5.00 | < 5.00 | < 5.00 | >40 | – |
| Nc1ccccc1NC(=O)CCNC(=O)/C(Cc1ccc(O)c(Br)c1)=N/O | – | < 5.00 | < 5.00 | < 5.00 | < 5.00 | >40 | – |
| O=C(CCCCCCC(=O)Nc1ccccc1)NO [VORINOSTAT] | – | – | – | – | – | – | Activity [13]: 17.9 g; Activity [14]: 18.1 g; Activity [15]: 0.55 g |
| O=C(CCCNC(=O)/C(Cc1ccc(O)c(Br)c1)=N/O)NO | – | < 5.00 | 6.00 | < 5.00 | < 5.00 | >40 | – |
| O=C(CNC(=O)/C(Cc1ccc(O)c(Br)c1)=N/O)NO | – | 5.91 | 5.53 | < 5.00 | 5.04 | >40 | – |
| Nc1cc(F)ccc1NC(=O)/C=C/c1cnn(C/C=C/c2ccccc2)c1 | – | – | – | – | – | 6.1 | Activity (HL-60 [16]): 2.9%; IG50 [17]: 10.8 µM; Activity (HL-60 [18]): 0.5%; viability at 40 µM (HL-60 [19]): 75.1%; viability at 20 µM (HL-60 [20]): 89.3%; Activity (HL-60 [21]): 17.2%; IG50 (A549): 28.3 µM; Activity (HL-60 [22]): 7.2%; IG50 (MCF7): 30 µM; Activity (HL-60 [23]): 4.8%; Activity (HL-60 [24]): 3%; IG50 (HCT-116): 22 µM; inhibition (Histone deacetylase 1 [25]): inactive |
| O=C(O)CCNC(=O)/C(Cc1ccc(O)c(Br)c1)=N/O | 11.8 | < 5.00 | < 5.00 | < 5.00 | < 5.00 | – | inhibition (Histone deacetylase 2 [1]): inactive; Activity (HL-60 [3]): 3.4%; inhibition [5]: inactive; Activity (HL-60 [6]): 2.2%; Activity (HL-60 [7]): 0.2%; viability at 20 µM (HL-60 [10]): 94.2%; inhibition (Histone deacetylase 1 [12]): inactive |
| Nc1ccccc1NC(=O)CCCNC(=O)/C(Cc1ccc(O)c(Br)c1)=N/O | – | 5.74 | < 5.00 | < 5.00 | < 5.00 | >40 | – |
| O=C(CCCCNC(=O)/C(Cc1ccc(O)c(Br)c1)=N/O)NO | – | 6.60 | 6.36 | 5.89 | < 5.00 | >40 | – |
